From PubChem BioAssay
An excerpt weighted towards active compounds, which were near 2.5% of everything screened.
MsrA act = bovine methionine sulfoxide reductase A activation | purified bovine MsrA, absorbance read-out | activation, % at 10.6 µM | 0.3% of 360,000 active | AID 602163; in the data active means activation above about 7.5%
NR2E3 ag-1 = activates human NR2E3 receptor. Q9Y5X4. CHO-S Gal4-NCOR/VP16-NR2E3 two-hybrid, luciferase. inhibition of corepressor binding, % at 3.98 µM. 0.35% of 360,000 active. AID 602229;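 active means inhibition above the mean of all tested compounds plus 3 SD, cut at about 70% in these data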;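 further: higher means lower luciferase signal from less NR2E3 corepressor binding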
Target sequence (Q9Y5X4 whole entry, looked up, the tested form may be a part): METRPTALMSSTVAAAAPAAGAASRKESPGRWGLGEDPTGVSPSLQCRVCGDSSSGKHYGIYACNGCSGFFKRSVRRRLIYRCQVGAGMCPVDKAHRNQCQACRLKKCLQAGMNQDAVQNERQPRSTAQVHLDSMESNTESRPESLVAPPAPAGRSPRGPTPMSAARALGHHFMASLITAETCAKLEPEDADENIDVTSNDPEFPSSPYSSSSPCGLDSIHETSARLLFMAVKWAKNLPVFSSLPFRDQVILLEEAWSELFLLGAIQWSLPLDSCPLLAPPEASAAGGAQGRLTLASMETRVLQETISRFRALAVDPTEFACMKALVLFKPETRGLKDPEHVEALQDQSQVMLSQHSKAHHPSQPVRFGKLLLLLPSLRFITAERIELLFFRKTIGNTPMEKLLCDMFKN
NR2E3 ag-2 = NR2E3 (human) agonism; Q9Y5X4; GST-NR2E3/biotin-RetCOR TR-FRET, 1536-well; inhibition of corepressor binding, % at 4.78 µM; 0.12% of 320,000 active; AID 2300;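 active means percent inhibition above the cutoff of mean plus 3 SD of all tested compounds, set per screening campaign, cut at about 20% in these data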
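System: GST-NR2E3 and biotin-RetCOR proteins; probe or stimulus: 7 nM biotin-RetCOR; doses: compound at 4.8 µM, single dose; schedule: Compound–protein incubation for 5 h at 4 °C; detection: time-resolved FRET; read-out: percent inhibition; controls: biotin wells as high control, 0.6% DMSO wells as low control; format: 1536-well plates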
GalR3 antag = blocks the human galanin receptor 3; O60755; 0.44% of 360,000 active; AID 651719; inhibition, % at 3 µM; HEK293 GalR3-CNG cAMP membrane potential fluorescence; galR3 body fused to GalR1 C-terminus;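 active means inhibition above the screen-wide average plus 3 SD, cut at about 13% in these data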;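 further: forskolin and galanin both at EC90 stimulate the cells; cAMP rise reported by CNG channel membrane potential dye signal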
NadD block = NadD (S. aureus) enzyme inhibition; purified NadD enzyme, colorimetric absorbance read-out; 0.78% of 360,000 active; inhibition, % at 20 µM; in the data active means inhibition above about 26%
MsrA inh = inhibitors of bovine MsrA; purified bovine MsrA, absorbance read-out; inhibition, % at 15.5 µM; 0.75% of 360,000 active; in the data active means inhibition above about 4.5%
NR2E3 ag confirm = confirmation of human NR2E3 nuclear receptor agonists; shares compounds with NR2E3 ag-2; cell-free NR2E3 corepressor release, TR-FRET, 5 h; activation (reported as inhibition), % at 3.98 µM; 39% of 360 active; in the data active means activation above about 20%
PPARg-NCOR2 ag = releases PPARgamma from NCOR2 in NR2E3 counter-screen; inhibition, % at 3.98 µM; shares compounds with NR2E3 ag-2; 45% of 360 active; TR-FRET PPARg-NCOR2 coregulator interaction, biochemical; in the data active means inhibition above about 20%
Each line names hits and unclear results; the compound was inactive in the other large screens (follow-up assays come after a bar, where shown).

Cn1c(=O)oc2cc(S(=O)(=O)CCC(=O)Nc3ccccc3)ccc21	none
COC(=O)[C@]1(Cc2ccccc2)N[C@H](CN(C)C(=O)c2ccc(C)cc2)[C@@H]2C(=O)N(Cc3ccccc3)C(=O)[C@@H]21	none (no result: NR2E3 ag-2)
CCOC(=O)c1cnc2ccc(OCC)cc2c1NCc1ccccc1OC	none
CCc1ccc(O)c(N=Cc2cccc(C)c2O)c1	none
COC(=O)N=Nc1c(O)[nH]c2ccc(Br)cc12	none
COC(=O)c1ccccc1S(=O)(=O)N1CCC(C(=O)OC(C)C(=O)NC(N)=O)CC1 (stereo unspecified)	none
CCC(=O)N1CCCC1(C)C(=O)Nc1cccc(Oc2ccccc2)c1 (stereo unspecified)	none (no result: NR2E3 ag-2)
O=C(CCNC(=O)c1ccc(Br)o1)NCc1ccc(Cl)cc1	none
Cc1cc(C(=O)O)ccc1-n1c(C)ccc1C	NR2E3 ag-2 21 (no result: MsrA act, NR2E3 ag-1, GalR3 antag, NadD block, MsrA inh) | NR2E3 ag confirm 23 | PPARg-NCOR2 ag inactive
COc1ccc(CNc2ncnc3c2[nH]c2cc(OC)c(OC)cc23)cc1	none
CCOc1ccc(-n2nc3c(=S)[nH]nc(C)c3c2C)cc1	NR2E3 ag-2 26 | NR2E3 ag confirm inactive | PPARg-NCOR2 ag 22
O=C(C1=C(O)C(=O)N(CCN2CCOCC2)C1c1ccc(Cl)cc1)c1cc2ccccc2o1 (stereo unspecified)	NR2E3 ag-2 20 | NR2E3 ag confirm 26 | PPARg-NCOR2 ag 23
COc1cc(/C=N/NC(=O)/C(=C\c2ccc([N+](=O)[O-])cc2)NC(=O)c2ccccc2)cc(OC)c1O	none
C=CCn1c(SCC(=O)Nc2cccc(S(N)(=O)=O)c2)nnc1C1CCCCC1	NR2E3 ag-2 42 | NR2E3 ag confirm inactive | PPARg-NCOR2 ag inactive
COc1cccc(/C=N/NC(=O)c2oc3nc(-c4ccccc4)cc(-c4ccco4)c3c2N)c1	none
CCOC(=O)c1sc(NC(=O)c2ccco2)nc1-c1ccccc1	NR2E3 ag-2 20 | NR2E3 ag confirm inactive | PPARg-NCOR2 ag 25
CCSc1nnc(NC(=O)CCc2ccccc2)s1	NR2E3 ag-2 40 | NR2E3 ag confirm inactive | PPARg-NCOR2 ag inactive
CCOC(=O)Cn1c(=S)[nH]c2c(oc3ccc(Cl)cc32)c1=O	NR2E3 ag-2 25 | NR2E3 ag confirm 46 | PPARg-NCOR2 ag 41
C=C1c2cccc(O)c2C(O)=C2C(=O)[C@]3(O)C(O)=C(C(N)=O)C(=O)[C@@H](N(C)C)[C@@H]3[C@@H](O)[C@H]12	NR2E3 ag-2 31 | NR2E3 ag confirm inactive | PPARg-NCOR2 ag inactive
O=C(C1=C(O)C(=O)N(CC2CCCO2)C1c1ccccc1F)c1ccco1 (stereo unspecified)	NR2E3 ag-2 36 | NR2E3 ag confirm inactive | PPARg-NCOR2 ag inactive
COc1cccc(C2C(C(=O)c3cc4ccccc4o3)=C(O)C(=O)N2c2cc(C)on2)c1 (stereo unspecified)	NR2E3 ag-2 27 | NR2E3 ag confirm 26 | PPARg-NCOR2 ag 26
Cc1cc(C)cc(N(CC(=O)NCc2ccco2)C(=O)CCC(=O)Nc2nccs2)c1	none
COc1cccc2c(=S)c(CCC(C)=O)c(C)[nH]c12	NR2E3 ag-2 21 | NR2E3 ag confirm inactive | PPARg-NCOR2 ag inactive
CC(OC(=O)c1cc2ccccc2cc1O)C(=O)Nc1ccc(S(N)(=O)=O)cc1 (stereo unspecified)	none
CCC(CNc1cc(OC)cc2cccnc12)NC1CCCCC1 (stereo unspecified)	NR2E3 ag-2 21 | NR2E3 ag confirm inactive | PPARg-NCOR2 ag inactive
COc1cc(/C=N/Nc2cccc(C)c2)ccc1OC(=O)c1cccs1	none
Cc1ccc(NC(=S)Nc2nc(CC(=O)Nc3ccccc3)cs2)cc1	NR2E3 ag-2 20 | NR2E3 ag confirm inactive | PPARg-NCOR2 ag inactive
C[C@H]1CN([C@@H](C)CO)C(=O)c2cccc(NC(=O)C3CC3)c2O[C@H]1CN(C)Cc1ccc(-c2ccccc2)cc1	none (no result: NR2E3 ag-2)
Cc1c(C(=O)Nc2ccc3oc(-c4cccnc4)nc3c2)oc2ccccc12	none
CCOC(=O)c1c(C)n(C)c2ccc(OC(=O)c3ccoc3)cc12	none
c1ccc(Oc2cccc(CN3CCCCC3)c2)cc1	none
C=CCOc1cccc(C2C(C(=O)c3cc4ccccc4o3)=C(O)C(=O)N2c2cc(C)on2)c1 (stereo unspecified)	NR2E3 ag-2 24 | NR2E3 ag confirm 31 | PPARg-NCOR2 ag 33
CCOC(=O)C1=C(c2ccccc2)c2ccccc2N(S(=O)(=O)C(F)(F)F)C1C(=O)OCC (stereo unspecified)	none (no result: NR2E3 ag-2)
